Here are results for 16 compounds from ChEMBL document CHEMBL1828598, “Discovery of gemfibrozil analogues that activate PPARα and enhance the expression of gene CPT1A involved in fatty acids catabolism” (Eur J Med Chem, 2011).

Test [1] has as its target T1, Peroxisome proliferator-activated receptor alpha (Homo sapiens, UniProt Q07869).
T1 sequence (Q07869 whole entry): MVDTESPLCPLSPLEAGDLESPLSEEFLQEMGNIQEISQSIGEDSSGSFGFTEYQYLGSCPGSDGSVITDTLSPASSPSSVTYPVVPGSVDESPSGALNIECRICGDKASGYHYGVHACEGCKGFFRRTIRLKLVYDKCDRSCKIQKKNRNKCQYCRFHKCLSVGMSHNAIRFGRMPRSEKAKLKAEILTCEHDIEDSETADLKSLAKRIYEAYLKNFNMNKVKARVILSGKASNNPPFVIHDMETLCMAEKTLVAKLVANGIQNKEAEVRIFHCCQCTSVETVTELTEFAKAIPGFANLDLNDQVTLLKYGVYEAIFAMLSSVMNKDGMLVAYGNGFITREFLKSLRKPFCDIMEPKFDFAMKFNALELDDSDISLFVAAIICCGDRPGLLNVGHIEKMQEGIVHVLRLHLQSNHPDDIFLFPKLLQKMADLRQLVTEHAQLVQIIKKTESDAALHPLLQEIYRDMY
The test is described as follows: Agonist activity at Gal4-fused PPARalpha expressed in HEK293 cells after 18 hrs by dual luciferase reporter gene assay. The test is classed as functional, cell-based. The method, boiled down: (§1)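 HEK293 cells were grown in DMEM with 10% FCS, penicillin/streptomycin, sodium pyruvate and nonessential amino acids at 37 °C, 5% CO2. The next day they were transfected in serum-free medium by calcium phosphate with GAL4-PPARα LBD (30 ng), firefly luciferase reporter (50 ng), renilla normalization vector (20 ng) and carrier DNA. Ligands were added 8 h later for 18 h. Efficacy is given as % of maximal gemfibrozil fold induction, from at least three separate experiments.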

In the next test the test system is HEK293. The test is described as follows: Selectivity ratio of EC50 for Gal4-fused PPARalpha expressed in HEK293 cells to EC50 for Gal4-fused PPARgamma expressed in HEK293 cells. Format: cell-based.
The target in test [2] is T2, Peroxisome proliferator-activated receptor alpha (Homo sapiens) (UniProt Q07869).
T2 sequence (whole entry): T1 sequence (Q07869 whole entry)
The test is described as follows: Agonist activity at PPARalpha in human HepG2 cells assessed as upregulation of CPT1a mRNA expression at 0.1 to 100 uM after 24 hrs by quantitative RT-PCR analysis. Format: functional, cell-based. The method, boiled down:
(§2)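 HepG2 cells were kept in DMEM with 10% FCS and 1% penicillin/streptomycin and seeded at 5 × 10⁵ cells/well the day before. They were treated 24 h with ligands in DMSO diluted in growth medium, and vehicle-only cells served as controls. Total RNA was taken with TRIzol and DNase-treated. CPT1A mRNA was measured by RT-qPCR against cyclophilin and normalized to vehicle-treated cells. Data are mean ± SEM of four independent determinations run in duplicate.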

For test [3], the target named is T2, Peroxisome proliferator-activated receptor alpha (Homo sapiens). The test is described as follows: Agonist activity at Gal4-fused PPARalpha expressed in HEK293 cells after 18 hrs by dual luciferase reporter gene assay relative to gemfibrozil. The test is classed as functional, cell-based. Summed up: as §1
For test [4] the target is unchanged. The test is described as follows: Agonist activity at PPARalpha in human HepG2 cells assessed as upregulation of CPT1a mRNA expression after 24 hrs by quantitative RT-PCR analysis. The test is classed as functional, cell-based. The method, boiled down:
as §2

The target is the same in test [5]. The test is described as follows: Agonist activity at PPARalpha in human HepG2 cells assessed as upregulation of CPT1a mRNA expression at 10 uM after 24 hrs by quantitative RT-PCR analysis relative to gemfibrozil. The test is classed as functional, cell-based. The method, boiled down:
as §2

The target is the same in test [6]. The test is described as follows: Agonist activity at PPARalpha in human HepG2 cells assessed as upregulation of CPT1a mRNA expression at 100 uM after 24 hrs by quantitative RT-PCR analysis relative to gemfibrozil. The test is classed as functional, cell-based. Summed up:
as §2

Molecules are shown by their SMILES. Calls of active or inactive are those of the source. No cut-off for these calls is given here.

Take `Cc1ccc(C)c(OCCCC(C)(C)C(=O)O)c1` [GEMFIBROZIL]: in test [1] (read-out: EC50), the EC50 stood at 59 µM. Besides, in the test with HEK293, the Ratio EC50 was determined as 0.7. The outcome in test [2] was Active.

Consider `CC(C)(CCCOc1ccc(C(=O)/C=C/c2ccccc2)cc1)C(=O)O`, for which, in test [1] (read-out: EC50), the EC50 was 61.5 µM. For the same compound, in test [3], the Efficacy was 165%. Moreover, the Ratio EC50 in the test with HEK293 was 2.1.

Turning to `C=CCc1ccc(OCCCCC(=O)O)c(OC)c1`, the EC50 in test [1] (read-out: EC50) was 11.3 µM. This compound displayed an Efficacy in test [3] of 94%. In the test on HEK293, the Ratio EC50 worked out at 0.8. For the same compound, in test [2], the outcome was inactive.

In the case of `O=C(O)CCCCOc1ccc(Oc2ccccc2)cc1`, in test [1] (hek293), the EC50 entry was “Not Active”.

As for `O=C(O)CCCCOc1ccc(NC(=O)Nc2ccccc2)cc1`, the EC50 in test [1] (read-out: EC50) was 9.3 µM. This compound also displayed an Efficacy in test [3] of 106%. In addition, the Ratio EC50 in the test on HEK293 is 1.3. Also, in test [2], the outcome was inactive.

In the case of `CC(C)(CCCOc1ccc(/C=C/c2ccccc2)cc1)C(=O)O`, the EC50 in test [1] (read-out: EC50) was 1 µM. The Efficacy in test [3] amounted to 223%. Besides, the Ratio EC50 in the test on HEK293 worked out at 1.4. Moreover, the Activity entry in test [4] is “Dose-dependent effect”. Besides, the fold change (FC) was 2 in test [5] and 6 in test [6].

Take `C=CCc1ccc(OCCCC(C)(C)C(=O)O)c(OC)c1`: the EC50 in test [1] (read-out: EC50) was determined as 6.6 µM. The compound further showed an Efficacy in test [3] of 117%. Also, the Ratio EC50 in the test on HEK293 was found to be 1. In test [2], the result was inactive.

In the case of `CC(=O)c1ccc(OCCCCC(=O)O)cc1`, the EC50 result in test [1] (hek293) is “Not Active”.

Turning to `O=C(O)CCCCOc1ccc(/N=N/c2ccccc2)cc1`, the EC50 result in test [1] (hek293) was “Not Active”.

`O=C(O)CCCCOc1ccc(C(=O)/C=C/c2ccccc2)cc1`: the EC50 in test [1] (read-out: EC50) stood at 109 µM. This compound had an Efficacy in test [3] of 235%. In addition, the Ratio EC50 in the test with HEK293 stood at 3.

For `O=C(O)CCCCOc1ccc(C(=O)c2ccccc2)cc1`, the EC50 in test [1] (read-out: EC50) amounted to 27.1 µM. This compound gave an Efficacy in test [3] of 123%. Moreover, the Ratio EC50 with HEK293 came to 1.

For the compound `CC(C)(CCCOc1ccc(Oc2ccccc2)cc1)C(=O)O`, the EC50 in test [1] (read-out: EC50) turned out to be 9.1 µM. Besides, the Efficacy in test [3] is 118%. Moreover, in the test on HEK293, the Ratio EC50 came out at 1.4.

`CC(C)(CCCOc1ccc(/N=N/c2ccccc2)cc1)C(=O)O`: the EC50 in test [1] (read-out: EC50) was 43.7 µM. The Efficacy in test [3] was 76%. Also, the Ratio EC50 with HEK293 was found to be 0.8.

As for `CC(=O)c1ccc(OCCCC(C)(C)C(=O)O)cc1`, the 50% effective concentration (EC50) result in test [1] (hek293) is “Not Active”.

As to `O=C(O)CCCCOc1ccc(/C=C/c2ccccc2)cc1`, in test [1] (read-out: EC50), the EC50 came to 18.8 µM. Moreover, the Efficacy in test [3] was determined as 206%. Moreover, in the test with HEK293, the Ratio EC50 stood at 1.1.

Consider `CC(C)(CCCOc1ccc(C(=O)c2ccccc2)cc1)C(=O)O`, for which, in test [1] (read-out: EC50), the EC50 worked out at 9.3 µM. Further, the Efficacy in test [3] is 82%. The Ratio EC50 in the test on HEK293 came to 0.9.
